Source: PubChem (Broad Institute)
ERAP1 inh: inhibitors of human ERAP1 aminopeptidase. actives 0.15% (n = 340,000). AID 652197. Q9NZ08. recombinant ERAP1, Leu-AMC fluorescence, 60 min. inhibition, % at 10.7 µM;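 active = mean replicate inhibition of at least 30%, or all replicates individually reaching that 30% level; inactive = mean below 30% and not every replicate reaching it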;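 also: 0% = neutral control wells and 100% = L-leucinethiol positive control wells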
Target sequence (Q9NZ08 whole entry, looked up): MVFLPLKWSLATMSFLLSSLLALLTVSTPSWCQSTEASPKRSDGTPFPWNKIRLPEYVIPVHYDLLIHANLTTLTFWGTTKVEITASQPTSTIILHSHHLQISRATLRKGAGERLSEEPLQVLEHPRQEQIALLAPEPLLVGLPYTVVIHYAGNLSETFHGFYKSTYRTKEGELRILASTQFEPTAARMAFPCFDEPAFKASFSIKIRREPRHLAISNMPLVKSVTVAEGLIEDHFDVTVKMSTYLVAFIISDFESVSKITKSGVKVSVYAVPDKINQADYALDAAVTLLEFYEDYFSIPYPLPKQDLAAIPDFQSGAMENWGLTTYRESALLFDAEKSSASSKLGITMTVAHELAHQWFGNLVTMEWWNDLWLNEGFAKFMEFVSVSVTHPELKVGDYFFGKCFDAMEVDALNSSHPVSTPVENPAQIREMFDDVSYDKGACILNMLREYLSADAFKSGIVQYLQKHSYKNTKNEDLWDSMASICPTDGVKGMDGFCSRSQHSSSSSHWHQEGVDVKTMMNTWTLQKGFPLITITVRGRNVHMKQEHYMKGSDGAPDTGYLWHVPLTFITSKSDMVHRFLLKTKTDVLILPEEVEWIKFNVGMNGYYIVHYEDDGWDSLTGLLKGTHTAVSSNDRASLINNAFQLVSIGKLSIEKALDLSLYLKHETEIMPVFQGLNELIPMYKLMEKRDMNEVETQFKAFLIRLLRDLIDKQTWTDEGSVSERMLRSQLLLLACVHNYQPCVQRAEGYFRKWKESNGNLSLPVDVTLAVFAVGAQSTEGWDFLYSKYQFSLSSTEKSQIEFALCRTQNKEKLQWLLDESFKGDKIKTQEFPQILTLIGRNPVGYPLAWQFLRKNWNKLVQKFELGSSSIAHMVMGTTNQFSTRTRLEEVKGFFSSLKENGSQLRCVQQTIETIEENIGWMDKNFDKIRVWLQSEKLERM
S100A4 inh HTS: inhibitors of human S100A4 binding to myosin IIA peptide. S100A4/TAMRA-MyoIIA peptide fluorescence polarization. inhibition, % at 10.7 µM. actives 0.14% (n = 360,000). AID 652163;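 active = mean inhibition of at least 70% across replicates, with every replicate also reaching that level; inconclusive = mean inhibition reaches 70% but some replicates fall short; inactive = mean inhibition below 70%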
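incubation = readout 5 min after mixing, signal stable up to 60 min | system = S100A4 monomer protein | buffer or medium = HEPES pH 7.2 with CaCl2, KCl, NaCl, DTT, Triton | benchmarks = neutral control DMSO, positive control TFP | also added = fluorescent myosin IIA peptide, 5 nM | compound dosing = one concentration per compound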
SIRT5 inh: blocks human SIRT5 desuccinylation of peptide. AID 652115. Q9NXA8. inhibition, % at 15 µM. actives 1.1% (n = 330,000). Purified SirT5, succinyl-peptide AMC, trypsin-coupled fluorescence; in the data active = inhibition above about 15%; inconclusive = no clear call, values can overlap the other calls
F508del corr: CFTR F508del correction in bronchial cells; CFBE cells, YFP halide quenching; stimulated with forskolin plus potentiator P3; % fluorescence drop versus neutral controls; activity (quench increase), % at 7.58 µM; actives 0.36% (n = 350,000);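 active = mean added fluorescence quench of at least 8% versus neutral control, with both replicates also reaching 8%; inconclusive = only one of the mean or replicate conditions met; inactive = mean below 8% and not both replicates reaching 8%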;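 also: cells transiently co-express mutant CFTR-F508del with the halide-sensitive YFP; corrector assay measuring rescue of mutant channel to the surface after 24 h compound exposure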
Ecoli rRNA inh: inhibitors of bacterial rRNA selective over humanized ribosomes; E. coli WT GFP vs humanized-ribosome RFP mutants, fluorescence, 24 h; active compounds read low; DMSO median 0, no signal -100; GFP signal change (wild-type ribosome), % (no concentration beside the values); actives 1.6% (n = 350,000); AID 720706;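 active = significant combined selectivity score with lowered wild-type GFP, culture density cut under 30%, mutant RFP and density less affected; inactive = any of these conditions unmet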
AID977621: growth inhibition of wild-type GFP E. coli, dose response, H69 mutant RFP, cherry-pick | shares compounds with Ecoli rRNA inh | E. coli wild-type GFP strain growth, fluorescence, 24 h | activity change, negative = inhibition at 50 µM | 1,900 tested, under 10 active | AID 977621;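 active = Wild-type ribosome reporter drop at least double the humanized mutant ribosome reporter drop, growth loss under a set limit; inconclusive = no clear call, values can overlap the other calls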;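 also: wild-type GFP and H69 mutant RFP strains grown together 50/50 in each well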
Numbers without * were called inactive; ? = inconclusive; . = not tested or not shown; ! = a repeat was not active. Most compounds without a hit are left out; they make up all but 3.1% or so of the library.

SMILES	ERAP1 inh	S100A4 inh HTS	SIRT5 inh	F508del corr	Ecoli rRNA inh	others
CC(=O)N1C[C@@H]2C(c3ccccc3)[C@H](C1)N2C (stereo partly drawn)	.	.	.	.	0.9
CC1OC(OC2CC(O)C3(CO)C4C(O)CC5(C)C(C6=CC(=O)OC6)CCC5(O)C4CCC3(O)C2)C(O)C(O)C1O (stereo not drawn)	-0.3	8.3	1.2	14.9*	3.4
O=C(Cc1ccccc1)N1C[C@H]2[C@@H](c3ccccc31)[C@@H](CO)N2Cc1ccccc1	.	.	-1.6	0.9	-20.0
C/C=C/c1ccc(C2[C@@H]3CN(Cc4cccc(F)c4)C[C@H]2N3)cc1 (stereo partly drawn)	1.9	-3.1	5.1	3.1	-57.1
CCOC(=O)[C@]12Cc3ccccc3[C@H]1N(C(C)C)C(=O)c1cc(OC)ccc12	.	-8.6	-1.3	-1.2	-42.9
O=C(Cc1ccccn1)N1CCCCN2[C@H](CO)[C@@H](c3ccc(-c4ccccc4)cc3)[C@@H]2C1	-1.8	-0.5	2.6	2.1	-0.9
C/C=C/c1ccc(C2[C@@H]3CN(Cc4cccnc4)C[C@H]2N3)cc1 (stereo partly drawn)	1.1	2.5	-0.9	0.0	2.7
COc1cccc(OC)c1C1=NCC(=O)Nc2c1oc1ccc(Br)cc21	-6.8	-4.3	0.6	3.8	-28.1*
C[C@H]1CN([C@@H](C)CO)C(=O)c2c(c3ccccc3n2C)-c2ccccc2CO[C@@H]1CN(C)C(=O)Oc1ccccc1	-0.4	5.7	5.6	0.4	-0.2
CN1CCN(C(=O)COc2ccc(N(C)S(=O)(=O)c3ccc(F)cc3)cc2)CC1	3.6	-4.7	23.4*	-0.3	28.4
COc1ccccc1N1CCN(Cc2c(F)cccc2F)CC1	-1.2	2.6	3.6	0.3	-5.6
CC[C@H]1CN2CCC1C[C@H]2[C@H](O)c1ccnc2ccc(OC)cc12 (stereo partly drawn)	-2.9	6.0	1.3	9.8*	.
FC(F)(F)CN1C[C@@H]2C(c3ccc(Br)cc3)[C@H](C1)N2CC1CC1 (stereo partly drawn)	.	.	.	.	-56.9
CN1CCN(C(=O)COc2ccc(S(=O)(=O)N(C)Cc3ccccc3)cc2)CC1	0.8	5.0	0.0	-3.7	-4.3
CCC(COC(=O)c1cc(OC)c(OC)c(OC)c1)(c1ccccc1)N(C)C (stereo not drawn)	-4.4	-16.8	-2.9	9.0*!	-6.9
COc1ccc(C#Cc2ccc([C@H]3[C@@H](CO)N4CCCCN(C(=O)Cc5ccncc5)C[C@H]34)cc2)cc1	-2.0	-13.4	0.5	0.4	-5.1
CCCCCCC(=O)N/N=C/c1c(O)n(C2CC2)c(=S)[nH]c1=O	0.3	-3.0	4.2	0.4	1.8
CC[C@H]1CN2CCC1C[C@@H]2[C@@H](O)c1ccnc2ccc(OC)cc12 (stereo partly drawn)	-1.9	-3.6	-5.1	2.5	.
CN1[C@@H]2CN(CC3CC3)C[C@H]1C2c1ccc(Br)cc1 (stereo partly drawn)	.	.	.	.	-7.1
COC(=O)[C@@H]1[C@@H](CO)[C@@H]2Cn3c(ccc(C4=CCCCC4)c3=O)[C@H]1N2CC1CCCC1	0.7	-2.5	6.0	0.6	-1.9
CN(C)c1ccc(/C=C2/C(=O)NC(=O)N(Cc3ccco3)C2=O)cc1	15.2	-43.3	30.6*	.	.
CCC1(C)OC(c2ccccc2)=C/C(=C/C=C2C(=O)NC(=O)NC2=O)O1 (stereo not drawn)	0.6	-69.7	-1.0	15.3*	25.4
C=CCN1[C@@H]2CN(S(C)(=O)=O)C[C@H]1C2c1ccccc1 (stereo partly drawn)	.	.	.	.	-0.5
CC(=O)OC1N=C(c2ccccc2Cl)c2cc(Br)ccc2NC1=O (stereo not drawn)	2.8	8.7	-7.9	-2.3	-19.8*	AID977621=-14.3
CNC(=O)OCCc1n(C)cc[n+]1C	102.1*	-5.9	-1.6	-3.2	23.0
SMILES	ERAP1 inh	S100A4 inh HTS	SIRT5 inh	F508del corr	Ecoli rRNA inh	others
CCOC(=O)C1CCCN(c2ccc([N+](=O)[O-])c3nonc23)C1 (stereo not drawn)	20.4	169.9*	-0.8	14.5*	32.4
COc1ccccc1N1CCN(Cc2ccc(Br)cc2)CC1	-6.2	3.9	-1.4	-6.4	-28.0*
COC(=O)c1c(C)n(Cc2ccccc2)c2ccc(O)cc12	-0.6	-1.3	-1.3	0.6	-31.5
N#Cc1ccc(-c2ccc([C@H]3[C@H](CO)N4CCCCN(C(=O)Cc5ccccc5)C[C@@H]34)cc2)cc1	-0.7	7.1	0.6	-2.5	-22.5
CCCCCCC(=O)N/N=C/c1c(O)n(C(C)CC)c(=S)[nH]c1=O (stereo not drawn)	.	-13.1	4.3	4.4	-22.8*
COC(=O)[C@@H]1[C@@H](CO)[C@@H]2Cn3c(ccc(-c4ccncc4)c3=O)[C@H]1N2S(=O)(=O)c1ccccc1C	1.1	-9.1	-66.0	2.4	2.9
CN1CC[C@]23c4c5ccc(O)c4OC2[C@H](O)C=CC3[C@H]1C5 (stereo partly drawn)	-3.8	4.3	.	.	.
COc1ccc2c3c1OC1C(O)C=CC4C(C2)[N+](C)(C)CCC341 (stereo not drawn)	57.7*	-7.7	-0.1	0.8	22.0
CCOC(=O)[C@]12Cc3ccccc3[C@H]1N(C)C(=O)c1cc(OC)ccc12	.	0.7	-3.3	0.3	-20.3*	AID977621=-16.4
CCOC(=O)c1c(C)n(Cc2ccccc2)c2ccc(O)cc12	1.4	3.8	-2.4	-1.1	-27.4*	AID977621=-16
C[C@@H]1O[C@@H](O[C@H]2C[C@@H](O)[C@]3(CO)[C@H]4[C@H](O)C[C@]5(C)[C@@H](C6COC(=O)C6)CC[C@]5(O)[C@@H]4CC[C@]3(O)C2)[C@H](O)[C@H](O)[C@H]1O (stereo partly drawn)	-3.2	-4.1	-4.3	-1.6	.
C[C@]12CCC3C(CC[C@H]4C[C@@H](O)CC[C@]34C)[C@H]1CC[C@H]2O (stereo partly drawn)	0.9	0.5	-1.9	-4.5	-20.4*	AID977621=-25.8
O=C(Cc1ccccn1)N1CC2(C1)[C@@H](c1ccccc1)[C@@H](CO)N2Cc1ccccn1	-1.8	0.4	-0.7	-1.5	1.6
CC(C)NC(=O)N1CC2C(c3ccccc3)C(C1)N2C (stereo not drawn)	.	.	.	.	-0.1
CCC1(CC)C(=O)N(C)C(=O)NC1=NC	-2.3	-2.9	-3.9	-1.1	25.2
CCCCn1c(NS(=O)(=O)c2ccc(C)cc2)c(C(=O)OCC)c2nc3ccccc3nc21	-2.9	-1.5	-3.0	3.1	-22.4*	AID977621=?
CN1C(=O)NC(=O)C2(CCCC2)C1=O	1.6	7.8	-3.0	10.3*	17.1
